According to article PMC7316614 (ACS nano, 2020):
Peptide text beside a SMILES is read from it.

Legend:
HS-5 cells [1] = assay: Multidrug resistance; assay type: cell-based; settings: normal cell line, Figure S5
HepG2 cells [2] = assay: Cell viability / cytotoxicity; assay type: cell-based
How it was run: (§1)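 HeLa and HepG2 grown in MEM with 10% (vol/vol) FBS and 0.5% (vol/vol) each penicillin and streptomycin, at 37 °C under 5% CO2. IC50 taken on the 2nd day of exposure to the test compound. Means ± SD from n > 3 independent experiments; significance by t-test.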

HepG2 cells [3] = assay: Mitochondrial accumulation, fluorescence imaging with MitoTracker; assay type: cell-based; settings: Flag-(C16)2, 48h
HeLa cells [4] = assay: Mitochondrial membrane potential by Rhodamine 123; assay type: cell-based; settings: 48h, Rhodamine 123, Figure S15
[5] = system: cytochrome c in HeLa cells; assay: Cytochrome c in cytosol, Western blot; assay type: cell-based; settings: different concentration, Figure S17
How it was run: (§2)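 Cells were exposed to the test compound for 48 h (HepG2: 100, 50, 25 and 0 μM). The cytosol fraction was blotted for cytochrome c. Protein was quantified by Coomassie, and 20 μg per lane was run on SDS-PAGE and transferred to PVDF. Bands were quantified by densitometry. Data are means ± SD, n > 3, t-test.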

AML12 cells = assay: Cell viability / cytotoxicity; assay type: cell-based
HeLa cells [6] = assay: Cell viability / cytotoxicity; assay type: cell-based; settings: Flag-(C16)2 alone, 48h
How it was run: as §1

Self-assembly = assay type: physicochemical; settings: 50 μM
[7] = Critical micelle concentration; assay type: physicochemical; settings: Figure S6
Drug loading efficiency = assay type: physicochemical; settings: determined from the LE%
HepG2 cells [8] = assay: Mitochondrial membrane potential by Rhodamine 123; assay type: cell-based; settings: 50 μM, 48 h
enterokinase (ENTK) = enterokinase (ENTK) (Homo sapiens, UniProt P98073); assay: Enzymatic cleavage by ENTK; assay type: biochemical; settings: Flag-(C16)2 at 200 μM (above CMC), Figure S7D
Sequence of enterokinase (ENTK) (P98073 whole entry, species assumed): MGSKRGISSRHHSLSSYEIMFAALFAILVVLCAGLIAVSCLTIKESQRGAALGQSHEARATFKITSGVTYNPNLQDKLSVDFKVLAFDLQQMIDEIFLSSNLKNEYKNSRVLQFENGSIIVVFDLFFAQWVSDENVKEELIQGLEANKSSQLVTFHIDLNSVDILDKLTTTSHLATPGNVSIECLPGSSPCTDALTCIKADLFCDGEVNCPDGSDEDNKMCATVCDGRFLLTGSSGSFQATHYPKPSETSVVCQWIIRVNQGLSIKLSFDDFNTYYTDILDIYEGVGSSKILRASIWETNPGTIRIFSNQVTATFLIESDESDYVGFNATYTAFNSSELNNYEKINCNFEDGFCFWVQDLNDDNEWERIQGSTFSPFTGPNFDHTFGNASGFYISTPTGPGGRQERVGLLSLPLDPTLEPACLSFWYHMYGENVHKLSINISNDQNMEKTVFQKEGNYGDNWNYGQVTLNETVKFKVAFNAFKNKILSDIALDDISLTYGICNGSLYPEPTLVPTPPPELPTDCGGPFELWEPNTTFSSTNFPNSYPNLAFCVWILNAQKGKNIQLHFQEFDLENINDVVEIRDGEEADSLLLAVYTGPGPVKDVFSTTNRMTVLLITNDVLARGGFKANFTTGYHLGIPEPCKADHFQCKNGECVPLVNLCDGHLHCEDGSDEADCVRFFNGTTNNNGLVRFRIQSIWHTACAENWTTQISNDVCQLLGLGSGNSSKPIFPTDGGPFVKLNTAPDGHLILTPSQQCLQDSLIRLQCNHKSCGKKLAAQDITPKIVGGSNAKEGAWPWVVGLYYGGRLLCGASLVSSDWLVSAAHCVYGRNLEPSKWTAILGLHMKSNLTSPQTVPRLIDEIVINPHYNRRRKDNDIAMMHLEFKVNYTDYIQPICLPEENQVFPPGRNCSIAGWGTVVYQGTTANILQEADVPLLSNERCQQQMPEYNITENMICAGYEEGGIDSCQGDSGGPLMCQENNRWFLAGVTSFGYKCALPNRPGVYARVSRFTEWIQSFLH

HS-5 cells [9] = assay: Cell viability / cytotoxicity; assay type: cell-based
[10] = system: cytochrome c in HepG2 cells; assay: Cytochrome c in cytosol, Western blot; assay type: cell-based; settings: 100, 50, 25 μM, 48 h
How it was run: as §2

[11] = Solubility of the enzymatic product; assay type: physicochemical; settings: direct suspension of the enzymatic product

Compound: O=C(N[C@H](CO)[C@H](O)c1ccc([N+](=O)[O-])cc1)C(Cl)Cl [CLRP, chloramphenicol, reference compound]
- change of MDR, HS-5 (HS-5 cells [1]): Neither CLRP nor CLRP mixed with Flag-(C16)2 significantly change the MDR
- cell viability, HepG2 (HepG2 cells [2]; free CLRP alone, Figure 2A): hardly suppresses the viability

Compound: CCCCCCCCCCCCCCCCNC(=O)CC[C@H](NC(=O)CNC(=O)[C@H](CCCCN)NC(=O)[C@H](CC(=O)O)NC(=O)[C@H](CC(=O)O)NC(=O)[C@H](CC(=O)O)NC(=O)[C@H](CC(=O)O)NC(=O)[C@H](CCCCN)NC(=O)[C@H](Cc1ccc(O)cc1)NC(=O)[C@@H](N)CC(=O)O)C(=O)NCCCCCCCCCCCCCCCC [Flag-(C16)2] (HELM PEPTIDE1{D.Y.K.D.D.D.D.K.G.E.[CCCCCCCCCCCCCCCCN[*:1]]}|CHEM1{[CCCCCCCCCCCCCCCCN[*:1]]}$PEPTIDE1,CHEM1,10:R3-1:R1$$$V2.0)
- mitochondrial morphology, HepG2 (HepG2 cells [3]): fragmental mitochondria
- mitochondrial membrane potential, HeLa (HeLa cells [4]): reduced mitochondrial membrane potential
- cytochrome c in the cytosol, HeLa [5]: increased cytochrome c
- cell death, AML12 (AML12 cells): hardly induces cell death
- cell viability, HeLa (HeLa cells [6]): decrease of cell viability
- self-assembly after adding ENTK (Self-assembly; ENTK, 24 h, 37 °C, static light scattering): larger micelle-like aggregates
- self-assembly in solution (Self-assembly; before ENTK): self-assembles into nanoparticles
- critical micelle concentration (CMC) [7]: 43 µM
- encapsulation capacity (EC) (Drug loading efficiency): 66.7 μg CLRP in per mg Flag-(C16)2 micelles
- cell viability, HepG2 (HepG2 cells [2]; Flag-(C16)2 alone, 48h): decrease of cell viability
- mitochondrial membrane potential, HepG2 (HepG2 cells [8]): reduced mitochondrial membrane potential
- hydrolysis by ENTK (enterokinase (ENTK)): hydrolyzes
- cell death, HS-5 (HS-5 cells [9]): hardly induces cell death
- cytochrome c in the cytosol, HepG2 [10]: increased cytochrome c

Compound: Gly-Glu-(C16)2
- solubility [11]: poor solubility
